Tested on: Canis familiaris
Assay: Compound was tested for diuretic activity in dogs at 5 mg/kg dose after intravenous administration, activity is expressed as urine volume; 1/6
Assay type: functional, Canis lupus familiaris
Settings: not given

Structure (SMILES)	Urine volume [mL/min]
O=C(c1ccc2c(c1)CC(C(=O)O)O2)c1cccs1 (configuration not stated)	1

Tested on: Canis familiaris
Assay: Compound was tested for diuretic activity in dogs at 5 mg/kg dose after intravenous administration measured as microequivalent of Na+/minute; 3/84 (Control/Drug treated)
Assay type: functional, Canis lupus familiaris, Urine
Settings: not given

Structure (SMILES)	Oral activity
CC(=O)c1cc2c(c(Cl)c1Cl)OC(C(=O)O)C2 (configuration not stated)	3

Tested on: Canis familiaris
Assay: Compound was tested for diuretic activity in dogs at 5 mg/kg dose after intravenous administration measured as microequivalent of Na+/minute; 4/193 (Control/Drug treated)
Assay type: functional, Canis lupus familiaris, Urine
Settings: not given

Structure (SMILES)	Na+ excretion [µequiv/min]
O=C(c1ccc2c(c1)CC(C(=O)O)O2)c1cccs1 (configuration not stated)	193

Tested on: Canis familiaris
Assay: Compound was tested for diuretic activity in dogs at 5 mg/kg dose after intravenous administration measured as microequivalent of Cl-/minute (Control/Drug treated)
Assay type: functional, Canis lupus familiaris, Urine
Settings: in the assay text read “oral” for “intravenous”

Structure (SMILES)	Oral activity
N#CC1Cc2cc(C(=O)c3cccs3)c(Cl)c(Cl)c2O1 (configuration not stated)	2.2

Tested on: Canis familiaris
Assay: Compound was tested for diuretic activity in dogs at 5 mg/kg dose after intravenous administration measured as microequivalent of K+/minute (Control/Drug treated)
Assay type: functional, Canis lupus familiaris, Urine
Settings: in the assay text read “oral” for “intravenous”

Structure (SMILES)	Oral activity
N#CC1Cc2cc(C(=O)c3cccs3)c(Cl)c(Cl)c2O1 (configuration not stated)	1.1

Tested on: Canis familiaris
Assay: Compound was tested for diuretic activity in dogs at 5 mg/kg dose after intravenous administration measured as microequivalent of K+/minute; 4/19 (Control/Drug treated)
Assay type: functional, Canis lupus familiaris, Urine
Settings: not given
How it was run: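 Intravenous dog clearance study. A priming iv injection of 1.5 mL/kg isoosmotic pH 7.4 phosphate buffer (20 mg PO4/kg) was given first. This was followed by infusion of 3 mL/min pH 7.4 buffer containing 4% mannitol (6.9 mg PO4/min) throughout the experiment. Urinary Na+, K+ and Cl- were measured by standard methods. Each value is the mean of the two highest consecutive 15-min collections.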

Structure (SMILES)	K+ excretion [µequiv/min]
O=C(c1ccccc1)c1cc2c(c(Cl)c1Cl)OC(C(=O)O)C2 (configuration not stated)	19

Tested on: Canis familiaris
Assay: Compound was tested for diuretic activity in dogs at 5 mg/kg dose after intravenous administration, activity is expressed as urine volume; 0.4/2
Assay type: functional, Canis lupus familiaris
Settings: not given

Structure (SMILES)	Urine volume [mL/min]
CC(=O)c1cc2c(c(Cl)c1Cl)OC(C(=O)O)C2 (configuration not stated)	0.4

Tested on: Rattus norvegicus
Assay: Natriuretic activity in rats at 27 mg/kg of dosage; mequiv of Na
Assay type: functional
Settings: not given
How it was run: (§1)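 Rats housed three per metabolism cage received placebo vehicle or compound as a suspension in a final volume of 5.0 mL orally, with placebo groups run concurrently. Urine was collected over 0–5 h and analysed for Na+, K+ and Cl− by standard methods. Values are mequiv per cage, given as geometric means of three cages per dose level.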

Structure (SMILES)	Oral activity
NNC(=O)C1Cc2cc(C(=O)c3cccs3)c(Cl)c(Cl)c2O1 (configuration not stated)	89
O=C(c1cccs1)c1cc2c(c(Cl)c1Cl)OC(CO)C2 (configuration not stated)	68
O=C(c1cccs1)c1cc2c(c(Cl)c1Cl)OC(c1nnn[nH]1)C2 (configuration not stated)	16
CC(=O)c1cc2c(c(Cl)c1Cl)OC(C(=O)O)C2 (configuration not stated)	76
N#CC1Cc2cc(C(=O)c3cccs3)c(Cl)c(Cl)c2O1 (configuration not stated)	10
O=C(c1ccccc1)c1cc2c(c(Cl)c1Cl)OC(C(=O)O)C2 (configuration not stated)	117
O=C(c1ccc2c(c1)CC(C(=O)O)O2)c1cccs1 (configuration not stated)	7
O=C(c1ccco1)c1cc2c(c(Cl)c1Cl)OC(C(=O)O)C2 (configuration not stated)	218

Tested on: Rattus norvegicus
Assay: Natriuretic activity in rats at 3 mg/kg of dosage; mequiv of Na
Assay type: functional
Settings: not given
How it was run: as §1

Structure (SMILES)	Oral activity
NNC(=O)C1Cc2cc(C(=O)c3cccs3)c(Cl)c(Cl)c2O1 (configuration not stated)	34
O=C(c1cccs1)c1cc2c(c(Cl)c1Cl)OC(CO)C2 (configuration not stated)	16
O=C(c1cccs1)c1cc2c(c(Cl)c1Cl)OC(c1nnn[nH]1)C2 (configuration not stated)	13
CC(=O)c1cc2c(c(Cl)c1Cl)OC(C(=O)O)C2 (configuration not stated)	13
N#CC1Cc2cc(C(=O)c3cccs3)c(Cl)c(Cl)c2O1 (configuration not stated)	6
O=C(c1ccccc1)c1cc2c(c(Cl)c1Cl)OC(C(=O)O)C2 (configuration not stated)	59
O=C(c1ccc2c(c1)CC(C(=O)O)O2)c1cccs1 (configuration not stated)	6
O=C(c1ccco1)c1cc2c(c(Cl)c1Cl)OC(C(=O)O)C2 (configuration not stated)	69

Tested on: Rattus norvegicus
Assay: Natriuretic activity in rats at 81 mg/kg of dosage; mequiv of Na
Assay type: functional
Settings: not given
How it was run: as §1

Structure (SMILES)	Oral activity
NNC(=O)C1Cc2cc(C(=O)c3cccs3)c(Cl)c(Cl)c2O1 (configuration not stated)	140
O=C(c1cccs1)c1cc2c(c(Cl)c1Cl)OC(CO)C2 (configuration not stated)	72
O=C(c1cccs1)c1cc2c(c(Cl)c1Cl)OC(c1nnn[nH]1)C2 (configuration not stated)	29
CC(=O)c1cc2c(c(Cl)c1Cl)OC(C(=O)O)C2 (configuration not stated)	161
N#CC1Cc2cc(C(=O)c3cccs3)c(Cl)c(Cl)c2O1 (configuration not stated)	8
O=C(c1ccccc1)c1cc2c(c(Cl)c1Cl)OC(C(=O)O)C2 (configuration not stated)	119
O=C(c1ccc2c(c1)CC(C(=O)O)O2)c1cccs1 (configuration not stated)	22
O=C(c1ccco1)c1cc2c(c(Cl)c1Cl)OC(C(=O)O)C2 (configuration not stated)	322

Tested on: Rattus norvegicus
Assay: Natriuretic activity in rats at 9 mg/kg of dosage; mequiv of Na
Assay type: functional
Settings: not given
How it was run: as §1

Structure (SMILES)	Oral activity
NNC(=O)C1Cc2cc(C(=O)c3cccs3)c(Cl)c(Cl)c2O1 (configuration not stated)	81
O=C(c1cccs1)c1cc2c(c(Cl)c1Cl)OC(CO)C2 (configuration not stated)	45
O=C(c1cccs1)c1cc2c(c(Cl)c1Cl)OC(c1nnn[nH]1)C2 (configuration not stated)	16
CC(=O)c1cc2c(c(Cl)c1Cl)OC(C(=O)O)C2 (configuration not stated)	26
N#CC1Cc2cc(C(=O)c3cccs3)c(Cl)c(Cl)c2O1 (configuration not stated)	9
O=C(c1ccccc1)c1cc2c(c(Cl)c1Cl)OC(C(=O)O)C2 (configuration not stated)	85
O=C(c1ccc2c(c1)CC(C(=O)O)O2)c1cccs1 (configuration not stated)	4
O=C(c1ccco1)c1cc2c(c(Cl)c1Cl)OC(C(=O)O)C2 (configuration not stated)	150

Tested on: not listed separately
Assay: Activity is measured as ratio of clearance of urate / […] at […]; Curate/Cinulin
Assay type: functional
Settings: not given
How it was run: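 Inulin iv gave GFR, and urate clearance was measured by AutoAnalyzer. Controls came from three 20-min periods. Aqueous compound was given orally by nasal catheter, and the response was averaged over eight 15-20 min periods. Values are treatment minus control from single experiments.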

Structure (SMILES)	Ratio
O=C(c1cccs1)c1cc2c(c(Cl)c1Cl)O[C@@H](C(=O)O)C2	0.157

Tested on: Canis familiaris
Assay: Diuretic activity in dogs following 5 mg/kg oral administration.
Settings: not given

Structure (SMILES)	Urine volume [mL]
N#CC1Cc2cc(C(=O)c3cccs3)c(Cl)c(Cl)c2O1 (configuration not stated)	190

Tested on: Canis familiaris
Assay: Compound was tested for diuretic activity in dogs at 5 mg/kg dose after oral administration measured as microequivalent of Na+/minute
Settings: not given

Structure (SMILES)	Oral activity
N#CC1Cc2cc(C(=O)c3cccs3)c(Cl)c(Cl)c2O1 (configuration not stated)	1
